Measurements from different studies.
Protocols differ between the studies behind these lines.
KCNA1: Potassium voltage-gated channel subfamily A member 1 (KCNA1, Homo sapiens, UniProt Q09470)
INSR: Insulin receptor (INSR, Homo sapiens, UniProt P06213)

SMILES	target	test	test system	conditions	endpoint	value
CNCCCC12CCC(c3ccccc31)c1ccccc12	KCNA1	ion current, inhibitor, patch clamp		30 µM	inhibition	50.2%
Cc1cc([C@@H](C)Nc2ccccc2C(=O)O)c2nc(N3CCC(F)(F)CC3)c(C#N)c(=O)n2c1	INSR	binding, competition with immobilised ligand		1 µM	remaining binding	100%
Cc1nnc(SCC2=C(C(=O)O)N3C(=O)[C@@H](NC(=O)Cn4cnnn4)[C@H]3SC2)s1	KCNA1	ion current, inhibitor, patch clamp		3 µM	inhibition	4.29%
COc1cc(-c2cncc3c2CN(C)Cc2cc(N4CCNCC4)ccc2-3)cc(OC)c1OC	Serine/threonine-protein kinase N2 (PKN2, Homo sapiens, UniProt Q16513)	enzyme activity, inhibitor		1 µM	remaining activity	112%
CC12CC3CC(C)(C1)CC(N)(C3)C2	KCNA1	ion current, inhibitor, patch clamp		30 µM	inhibition	45.8%
C=CC(=O)N1CCC(COCC(=O)N2CCN(c3nc(-c4cnc(N)nc4C(F)F)nc(N4CCOC[C@@H]4C)n3)CC2)CC1	Dual specificity protein kinase CLK2 (CLK2, Homo sapiens, UniProt P49760)	binding, competition with immobilised ligand		1 µM	remaining binding	79%
O=C(Cn1cc(C=CC(=O)c2ccc(F)cc2)nn1)Nc1nc(-c2ccccc2)cs1	Collagenase 3 (MMP13, Homo sapiens, UniProt P45452)	enzyme activity, inhibitor		0.5 µM	inhibition	35.8%
CNc1ncc2c(/C=C/C(=O)N3CCC(OC)CC3)nn(Cc3cccc(C(F)(F)F)c3)c2n1	Cyclin-dependent kinase 3, with cyclin E1 (CDK3, Homo sapiens, UniProt Q00526)	enzyme activity, inhibitor, radiometric		1 µM	remaining activity	93%
Cc1cc(NC(=O)c2cccc(NC(=O)/C=C/CN(C)C)c2)ccc1Nc1nccc(-c2cccnc2)n1	INSR	binding, competition with immobilised ligand		1 µM	remaining binding	81%
CC[C@H](C)[C@H](NC(=O)[C@H](CCC(N)=O)NC(=O)[C@H](CCCNC(=N)N)NC(=O)[C@H](CO)NC(=O)[C@H](Cc1c[nH]cn1)NC(=O)[C@@H]1CCCN1C(=O)[C@H](C)NC(=O)[C@H](CO)NC(=O)[C@H](CC(C)C)NC(=O)CNC(=O)[C@@H]1CCCN1C(=O)[C@H](CCC(N)=O)NC(=O)[C@H](CCC(N)=O)NC(=O)[C@H](CCCNC(=N)N)NC(=O)[C@H](CO)NC(=O)CNC(=O)[C@H](CO)NC(=O)[C@H](CO)NC(=O)[C@H](CCC(=O)O)NC(=O)[C@@H]1CCCN1C(=O)[C@@H]1CCCN1C(=O)[C@@H]1CCCN1C(=O)[C@H](CO)NC(=O)[C@H](CC(C)C)NC(=O)[C@H](CO)NC(=O)[C@@H](NC(=O)CN)[C@@H](C)O)C(=O)N1CCC[C@H]1C(=O)N[C@@H](C)C(=O)N1CCC[C@H]1C(=O)N[C@@H](CCC(N)=O)C(=O)NCC(=O)N[C@@H](C)C(=O)N[C@H](C(=O)N[C@@H](CC(C)C)C(=O)N[C@H](C(=O)N[C@@H](CCC(N)=O)C(=O)N[C@@H](CCCNC(=N)N)C(=O)N[C@@H](CCC(=O)O)C(=O)N[C@@H](CCCCN)C(=O)N[C@@H](CC(=O)O)C(=O)N[C@@H](CC(C)C)C(=O)N1CCC[C@H]1C(=O)N[C@@H](CC(N)=O)C(=O)N[C@@H](Cc1ccc(O)cc1)C(=O)N[C@@H](CC(N)=O)C(=O)N[C@@H](Cc1c[nH]c2ccccc12)C(=O)N[C@@H](CC(N)=O)C(=O)N[C@@H](CO)C(=O)N[C@@H](Cc1ccccc1)C(=O)NCC(=O)N[C@@H](CC(C)C)C(=O)N[C@@H](CCCNC(=N)N)C(=O)N[C@@H](Cc1ccccc1)C(N)=O)C(C)C)C(C)C	KiSS-1 receptor (KISS1R, Homo sapiens, UniProt Q969F8, N119A)	inositol phosphate, agonist	HEK293		Emax	93.6%
